Results pooled from the literature.
Compare with care: the assays were run in different laboratories.
Target: Tyrosine-protein kinase Srms (SRMS, Homo sapiens, UniProt Q9H3Y6)

C[C@H](c1ccnc(Nc2nc3ccc(-c4cc(N(C)C)ncn4)cc3[nH]2)c1)N1CCN(C(=O)CC(F)(F)F)CC1 gave a remaining binding of 97% (cell-free assay; competition with immobilised ligand; 0.1 µM).
COc1cc2ncnc(Nc3ccc(Oc4ccccc4)c(C)c3C)c2cc1OC gave an inhibition of 24% (enzyme activity; inhibitor; 1 µM).
With CNC(=O)c1cc2c(Oc3ccc(NC(=O)C4(C(=O)Nc5ccc(F)cc5)CC4)cc3)ccnc2cc1OC the inhibition was 97% (enzyme activity; inhibitor; radiometric; 1 µM).
For N#CCCc1ccc2c(c1)-c1[nH]c3ccc([N+](=O)[O-])cc3c1CC(=O)N2, the remaining signal was 78.6% (cell-free assay; 0.5 µM).
For O=C(NC[C@@H]1[C@H]2CN(C(=O)OCc3cc(C(F)(F)F)cc(C(F)(F)F)c3)C[C@@H]12)c1ccc2[nH]nnc2c1, the remaining binding was 83% (cell-free assay; competition with immobilised ligand; 1 µM).
O=C(Nc1cnn(-c2csc(C(=O)NC3COC3)c2)c1)Nc1ccccc1Cl gave a remaining activity of 99.8% (enzyme activity; inhibitor; 5 µM).
O=C(Nc1ccc(Oc2ccc(F)cc2)cc1)N1CCc2ncccc2[C@H]1c1ccc(F)cc1 has a remaining binding of 94% (cell-free assay; competition with immobilised ligand; 1 µM).
O=C1NC(=O)c2cc(Nc3ccc(F)cc3)c(Nc3ccc(F)cc3)cc21 has a remaining signal of 95.5% (cell-free assay; 0.5 µM).
The remaining activity of CC(C)(C)c1nc(-c2cccc(NS(=O)(=O)c3c(F)cccc3F)c2F)c(-c2ccnc(N)n2)s1 is reported as 10% (enzyme activity; inhibitor; radiometric; 1 µM).
CNCc1ccccc1-c1csc([C@H](C)Nc2nc(C)nc3cc(OC)c(OC)cc23)c1 gave a remaining binding of 88% (cell-free assay; competition with immobilised ligand; 1 µM).
O=C(Nc1cnn(-c2csc(C(=O)NC3COC3)c2)c1)Nc1c(F)cccc1Cl has a remaining activity of 105% (enzyme activity; inhibitor; 5 µM).
The inhibition of CN1CC(Oc2cnc(C#N)cc2-c2ccn3nc(NC(=O)C4CC4)cc3c2)C1 is reported as 4% (enzyme activity; inhibitor; 1 µM).
